Experimental data as given in ChEMBL document CHEMBL4359865, “Synthesis and evaluation of 2,5-furan, 2,5-thiophene and 3,4-thiophene-based derivatives as CXCR4 inhibitors” (Eur J Med Chem, 2019).

Assays:
[1] = target: C-X-C chemokine receptor type 4 (Homo sapiens) (UniProt P61073); experiment: Inhibition of biotinylated TN14003 binding to CXCR4 in human MDA-MB-231 cells preincubated for 10 mins followed by biotinylated-TN14003 addition measured after 30 mins by streptavidin-rhodamine staining based fluorescence microscopic analysis; type: cell-based
Summary of the method: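 MDA-MB-231 cells (CXCR4-overexpressing) exposed to compound at 1, 10, 100 and 1000 nM for 10 min at room temperature. Cells fixed in chilled 4% paraformaldehyde, rehydrated in PBS, then stained with 0.05 µg/mL biotinylated TN14003 for 30 min at room temperature, washed three times in PBS, and stained with streptavidin-rhodamine (1:150) for 30 min. Read by fluorescence microscopy. EC taken as the lowest concentration, by order of magnitude, giving a significant drop in fluorescence versus control.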

[2] = Toxicity in C57BL/6J mouse at 10 mg/kg, ip; type: organism-based; conditions: in vivo
[3] = target: C-X-C chemokine receptor type 4 (Homo sapiens) (UniProt P61073); experiment: Inhibition of CXCR4-mediated chemotaxis in human MDA-MB-231 cells assessed as reduction in CXCL12alpha-induced cell invasion at 100 nM incubated for 22 hrs by hematoxylin/eosin dye-based matrigel assay relative to control
Summary of the method: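 Run in a Matrigel invasion chamber. The bottom chamber held CXCL12 (200 ng/mL). MDA-MB-231 cells were treated with compound at 100 nM, placed in the top chamber, and incubated 22 h in a humidified incubator. Non-invading cells were swabbed off; cells in the bottom chamber were H&E-stained, fixed in methanol and counted. Results given as % inhibition of invasion versus negative control.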

Mus musculus = experiment: Antiinflammatory activity in C57BL/6J mouse assessed as inhibition of carrageenan-induced paw edema at 10 mg/kg, ip daily dosed 30 mins after carrageenan challenge and measured after 74 hrs carrageenan challenge and 2 hrs post last dose by caliper method relative to control; type: functional

Chain of C-X-C chemokine receptor type 4 (Homo sapiens) (P61073 whole entry): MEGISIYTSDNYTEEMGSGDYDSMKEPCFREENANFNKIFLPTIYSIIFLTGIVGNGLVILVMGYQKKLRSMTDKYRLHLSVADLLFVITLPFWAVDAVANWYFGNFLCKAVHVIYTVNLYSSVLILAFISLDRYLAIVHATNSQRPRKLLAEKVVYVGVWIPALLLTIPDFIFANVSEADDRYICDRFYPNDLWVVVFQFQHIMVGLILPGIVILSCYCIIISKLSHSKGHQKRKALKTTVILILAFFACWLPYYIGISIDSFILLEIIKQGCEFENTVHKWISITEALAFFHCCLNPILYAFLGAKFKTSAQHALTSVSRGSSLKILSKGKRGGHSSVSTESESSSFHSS

SMILES | EC [1] [nM] | Activity [2] | inhibition [3] [%] | inhibition in vivo at 10 mg/kg (Mus musculus) [%]
COc1ccc(NCc2ccc(CNc3ccc(OC)cc3)o2)cc1 | > 1000 |  |  | 
CCc1ccc(NCc2cscc2CNc2ccc(CC)cc2)cc1 | > 1000 |  |  | 
CCc1ccccc1NCc1ccc(CNc2ccccc2CC)o1 | 1000 |  |  | 
Cc1ccccc1NCc1ccc(CNc2ccccc2C)o1 | > 1000 |  |  | 
Cc1ccc(NCc2ccc(CNc3ccc(C)cc3)s2)cc1 | 100 | Non-Toxic | 49 | 
Cc1cccc(NCc2cscc2CNc2cccc(C)c2)c1 | > 1000 |  |  | 
Fc1cccc(NCc2cscc2CNc2cccc(F)c2)c1 | > 1000 |  |  | 
CCc1ccccc1NCc1ccc(CNc2ccccc2CC)s1 | 1000 |  |  | 
Cc1cccc(NCc2ccc(CNc3cccc(C)c3)o2)c1 | > 1000 |  |  | 
Clc1ccc(NCc2cscc2CNc2ccc(Cl)cc2)cc1 | > 1000 |  |  | 
Cc1ccccc1NCc1ccc(CNc2ccccc2C)s1 | 10 | Non-Toxic | 61 | 
Fc1ccc(NCc2ccc(CNc3ccc(F)cc3)s2)cc1 | > 1000 |  |  | 
Clc1ccccc1NCc1ccc(CNc2ccccc2Cl)o1 | > 1000 |  |  | 
COc1cccc(NCc2ccc(CNc3cccc(OC)c3)s2)c1 | 1000 |  |  | 
FC(F)(F)c1cccc(NCc2ccc(CNc3cccc(C(F)(F)F)c3)s2)c1 | 100 | Non-Toxic | 77 | 
COc1ccccc1NCc1ccc(CNc2ccccc2OC)o1 | 100 |  | 5 | 
c1cc(CN2CCOCC2)sc1CN1CCOCC1 | > 1000 |  |  | 
FC(F)(F)c1ccccc1NCc1ccc(CNc2ccccc2C(F)(F)F)s1 | > 1000 |  |  | 
COc1cccc(NCc2ccc(CNc3cccc(OC)c3)o2)c1 | > 1000 |  |  | 
CSc1ccc(NCc2ccc(CNc3ccc(SC)cc3)o2)cc1 | > 1000 |  |  | 

SMILES | EC [1] [nM] | Activity [2] | inhibition [3] [%] | inhibition in vivo at 10 mg/kg (Mus musculus) [%]
c1ccc(NCc2cscc2CNc2ccccc2)cc1 | 10 | Non-Toxic | 72 | 
Fc1ccccc1NCc1ccc(CNc2ccccc2F)s1 | 1000 |  |  | 
Fc1cccc(NCc2ccc(CNc3cccc(F)c3)o2)c1 | > 1000 |  |  | 
CSc1ccc(NCc2ccc(CNc3ccc(SC)cc3)s2)cc1 | 100 |  | 88 | 
COc1ccc(NCc2ccc(CNc3ccc(OC)cc3)s2)cc1 | 10 | Non-Toxic | 84 | 
Cc1cccc(NCc2ccc(CNc3cccc(C)c3)s2)c1 | > 1000 |  |  | 
Clc1cccc(NCc2ccc(CNc3cccc(Cl)c3)o2)c1 | > 1000 |  |  | 
Clc1cccc(NCc2ccc(CNc3cccc(Cl)c3)s2)c1 | 100 | Non-Toxic | 51 | 
CCc1cccc(NCc2ccc(CNc3cccc(CC)c3)s2)c1 | > 1000 |  |  | 
c1ccc(NCc2ccc(CNc3ccccn3)cc2)nc1 |  | Non-Toxic |  | 40
FC(F)(F)c1ccc(NCc2cscc2CNc2ccc(C(F)(F)F)cc2)cc1 | > 1000 |  |  | 
CCc1ccc(NCc2ccc(CNc3ccc(CC)cc3)s2)cc1 | > 1000 |  |  | 
c1cc(CN2CCSCC2)oc1CN1CCSCC1 | 10 |  | 79 | 
Cc1ccc(NCc2cscc2CNc2ccc(C)cc2)cc1 | > 1000 |  |  | 
c1cc(CN2CCOCC2)oc1CN1CCOCC1 | 1000 |  |  | 
Clc1ccc(NCc2ccc(CNc3ccc(Cl)cc3)o2)cc1 | 10 | Non-Toxic | 48 | 17
Clc1ccccc1NCc1ccc(CNc2ccccc2Cl)s1 | 10 | Non-Toxic | 93 | > 5
c1cc(CN2CCSCC2)sc1CN1CCSCC1 | 1 | Non-Toxic | 88 | 
FC(F)(F)c1ccc(NCc2ccc(CNc3ccc(C(F)(F)F)cc3)s2)cc1 | > 1000 |  |  | 

The next lines start with results.

EC [1] [nM] | SMILES | Activity [2] | inhibition [3] [%] | inhibition in vivo at 10 mg/kg (Mus musculus) [%]
10 | Fc1ccccc1NCc1ccc(CNc2ccccc2F)o1 | Non-Toxic | 71 | 
> 1000 | Fc1ccc(NCc2cscc2CNc2ccc(F)cc2)cc1 |  |  | 
> 1000 | Clc1cccc(NCc2cscc2CNc2cccc(Cl)c2)c1 |  |  | 
1 | c1ccc(NCc2ccc(CNc3ccccc3)s2)cc1 | Non-Toxic | 68 | 30
100 | CN1CCN(Cc2ccc(CN3CCN(C)CC3)s2)CC1 |  | 86 | 
> 1000 | Fc1cccc(NCc2ccc(CNc3cccc(F)c3)s2)c1 |  |  | 
> 1000 | FC(F)(F)c1cccc(NCc2ccc(CNc3cccc(C(F)(F)F)c3)o2)c1 |  |  | 
100 | Cc1ccc(NCc2ccc(CNc3ccc(C)cc3)o2)cc1 | Non-Toxic | 75 | 15
1 | Clc1ccc(NCc2ccc(CNc3ccc(Cl)cc3)s2)cc1 |  | 22 | 
> 1000 | CCc1cccc(NCc2ccc(CNc3cccc(CC)c3)o2)c1 |  |  | 
> 1000 | c1ccc(NCc2ccc(CNc3ccccc3)o2)cc1 |  |  | 
100 | FC(F)(F)c1ccccc1NCc1ccc(CNc2ccccc2C(F)(F)F)o1 |  | 24 | 
> 1000 | CCc1ccc(NCc2ccc(CNc3ccc(CC)cc3)o2)cc1 |  |  | 
100 | Fc1ccc(NCc2ccc(CNc3ccc(F)cc3)o2)cc1 | Non-Toxic | 53 | 31
10 | COc1ccccc1NCc1ccc(CNc2ccccc2OC)s1 | Non-Toxic | 52 | 
10 | CN1CCN(Cc2ccc(CN3CCN(C)CC3)o2)CC1 | Non-Toxic | 82 | 
> 1000 | FC(F)(F)c1ccc(NCc2ccc(CNc3ccc(C(F)(F)F)cc3)o2)cc1 |  |  | 
> 1000 | FC(F)(F)c1cccc(NCc2cscc2CNc2cccc(C(F)(F)F)c2)c1 |  |  | 
